A selection: hits, their analogues and other compounds. The true share with any hit is near 2%.
APJ antag: APJ receptor antagonism. P35414. CHO-K1 APJ beta-arrestin complementation, luminescence. inhibition, % at 20 µM. actives 0.32% (n = 330,000). AID 2521;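 active = inhibition above about 40% at 20 µM, limit read from the data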;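 note: cells challenged with 10 nM apelin-13 agonist together with compound; plate controls were apelin-13 plus DMSO wells for no effect and DMSO wells lacking apelin-13 for full effect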
CCR6 antagonist: blocks CCL20-driven beta-arrestin recruitment at human CCR6. AID 493098. inhibition, % at 20 µM. actives 0.49% (n = 340,000). CHO-K1 CCR6 PathHunter beta-arrestin, luminescence, CCL20-stimulated. P51684;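 active = compounds whose inhibition of the agonist-driven luminescence signal at 20 µM reaches about 50%, limit read from the data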;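 note: cells stimulated with CCL20 at 14 nM final; plate controls were DMSO with CCL20 for no effect and DMSO without agonist for full effect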
Target sequence (P51684 whole entry, looked up): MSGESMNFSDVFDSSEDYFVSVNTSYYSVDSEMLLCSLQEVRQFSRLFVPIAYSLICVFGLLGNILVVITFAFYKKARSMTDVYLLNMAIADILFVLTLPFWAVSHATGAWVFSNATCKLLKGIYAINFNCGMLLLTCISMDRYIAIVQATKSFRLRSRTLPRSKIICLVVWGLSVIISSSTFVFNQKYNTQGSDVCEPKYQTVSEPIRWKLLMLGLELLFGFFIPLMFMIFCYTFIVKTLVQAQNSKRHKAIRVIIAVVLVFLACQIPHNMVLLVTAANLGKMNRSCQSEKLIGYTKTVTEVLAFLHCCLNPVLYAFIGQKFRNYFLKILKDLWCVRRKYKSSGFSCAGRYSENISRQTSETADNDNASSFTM
CXCR6 block: blocks human CXCR6 beta-arrestin recruitment | AID 602244 | CHO-K1 PathHunter CXCR6 beta-arrestin, luminescence | inhibition, % at 20 µM | actives 0.36% (n = 360,000); in the data active = inhibition above about 34%, passing the limit was not always enough;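 note: antagonist mode with CXCL16 agonist at 10 nM final; 0% = 10 nM CXCL16 with DMSO and 100% = unstimulated wells without agonist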
EBI2 block: blocks human EBI2 receptor beta-arrestin signaling | AID 651636 | inhibition, % at 5 µM | P32249 | EBI2 beta-arrestin recruitment, luminescence, 7a,25-OHC stimulated | actives 0.81% (n = 360,000); in the data active = inhibition above about 38%;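 note: enzyme fragment complementation signal reports receptor beta-arrestin coupling in cells; 0% = agonist plus DMSO wells and 100% = wells without agonist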
APJ agonist: activates the human apelin receptor APJ; P35414; CHO-K1 APJ PathHunter beta-arrestin, luminescence; 0% DMSO wells, 100% apelin; activation, % at 20 µM; actives 0.11% (n = 330,000);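 active = activation more than six SD over the plate average, tested at 20 µM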;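 note: 0% = DMSO alone and 100% = apelin-13 at 10 nM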
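assay system = CHO-K1 APJ beta-arrestin complementation cell line | input = cell density 1000 per well | dosing = compound 20 µM once, DMSO 1% | timing = compound 90 min 25 °C, reagent 1 h | measured by = luminescence from split beta-galactosidase complementation, Galacton Star/Emerald II substrate | read-out basis = APJ agonist activity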
FXN GAA850 act: increases GAA850 frataxin promoter reporter activity; actives 0.56% (n = 360,000); activation, % at 6 µM; HEK293 lucGAA850 FXN promoter luciferase reporter, 24 h; percent of 10 µM SAHA response;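 active = activation above the average of all compounds screened plus 3 SD, cutoff fixed separately per campaign, cut at about 7.5% in these data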;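 note: 0% = DMSO wells and 100% = 10 µM SAHA wells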
* hit, by the source's call; nt = no result given.

SMILES | APJ antag | CCR6 antagonist | CXCR6 block | EBI2 block | APJ agonist | FXN GAA850 act
Cc1cc(C)c2[nH]c(O)c(N=NC(=S)NCC3CCCO3)c2c1 (centres undefined) | 23.4 | 21.7 | 17.9 | 6.9 | 1.7 | -2.4
Cc1ccc(NC(=S)NNC(=S)Nc2cccc(C(F)(F)F)c2)cc1 | -5.8 | 26.9 | 12.4 | 27.8 | 0.1 | -1.2
Oc1c(CN2CCN(c3ccccn3)CC2)cc(Cl)c2cccnc12 | 36.0 | 42.2 | 32.9 | 35.7 | -10.8 | 10.2*
CCCCn1c(N)c(C(=S)NC(=O)CC(C)C)c(=O)n(C)c1=O | nt | nt | 47.7* | 1.3 | nt | 3.3
CC[C@@]12C(=O)N(c3ccc(OC)cc3)C(=O)N1[C@H](c1cccc(C)c1)[C@@H]1C(=O)N(Cc3ccccc3)C(=O)[C@@H]12 | 10.9 | 9.4 | 3.8 | -2.1 | 5.1 | 3.8
O[C@@H]1CN(Cc2cccs2)[C@@H](c2ccc(Cl)cc2)C[C@H]1n1cc(C2CC2)nn1 | nt | nt | 4.0 | 5.3 | nt | 1.9
Cc1c(C(=O)NC2CCN(Cc3ccccc3)C2)oc2c(Cl)cccc12 (centres undefined) | -21.4 | 18.5 | -2.5 | 0.3 | 0.1 | 0.9
O=C(c1ccc(Cl)cc1)N1CCN(c2ccnc3cc(Cl)ccc23)CC1 | nt | 7.8 | -15.3 | 50.6* | nt | 1.2
C=CCc1cccc(/C=N/NC(=O)C(C)Nc2cccc(C)c2)c1O (centres undefined) | 2.7 | -7.8 | 2.4 | 39.6* | -3.6 | -3.0
CC(C)COCc1ccc(O)c2ncccc12 | 2.2 | 32.9 | 16.7 | 44.4* | -3.1 | 0.7
CC(C)N1C(=O)/C(=C\c2nc3ccccc3c(=O)n2-c2ccccc2)c2ccccc21 | nt | 23.6 | 11.9 | 55.5* | nt | 2.6
O=C1NC(=S)S/C1=C/c1ccc(N2CCOCC2)o1 | -0.5 | 61.6* | 19.9 | -0.4 | -0.8 | -2.0
O=C1S/C(=C\c2ccc(N3CCOCC3)o2)C(=O)N1Cc1ccc(F)cc1 | 23.3 | 29.6 | 13.2 | 47.4* | -5.3 | -1.3
Oc1c(Cl)cc(CN2CCCCC2)c2cccnc12 | 24.6 | nt | 49.3* | 4.8 | -8.3 | -1.1
CCN(CC(=O)NCc1cccs1)C(=O)c1ccc(S(=O)(=O)Nc2ccccc2C)cc1 | 8.1 | 4.8 | -3.1 | -6.3 | 5.7 | 0.2
COc1cccc2sc(Nc3nc(-c4ccncc4)cs3)nc12 | 19.1 | 30.4 | 31.8 | 73.0* | 0.5 | -8.0
CN1CCN(c2ccc([N+](=O)[O-])c(-n3nc(-c4ccccc4)c4ccccc4c3=O)c2)CC1 | 14.9 | 52.1* | 18.5 | -3.2 | -4.4 | 1.8
N#CC(=C1C=CC(=NO)C(Cl)=C1)c1ccc(Cl)cc1 | nt | 67.0* | 32.9 | -19.8 | nt | -2.5
Cc1ccc(-n2nnnc2CCl)cc1 | nt | -5.2 | -2.1 | -5.4 | nt | -3.3
CC1(O)CC(c2ccc(Cl)cc2)=NN1C(=O)c1ccc(Cl)cc1 (centres undefined) | 4.5 | 56.9* | 27.9 | 17.3 | -3.8 | -0.3
O=C1C(Br)=C(c2ccccc2)C(c2ccccc2)=C1c1ccccc1 | nt | 68.3* | 20.8 | 49.1* | nt | 1.7
C=CCOC(=O)C(C#N)c1nc2ccccc2nc1N1CCN(c2ccccc2OC)CC1 (centres undefined) | 12.5 | 52.4* | 13.8 | 24.2 | -2.3 | 0.4
C[N+](C)(C)CCN1C(=O)c2ccccc2C1=O | nt | nt | 1.8 | -7.2 | nt | nt
COc1ccc(Cn2c(/C=C/c3ccccc3)nc3ccccc32)cc1 | 8.7 | 18.2 | 31.1 | 42.2* | -2.0 | 1.0
Oc1c(Cl)cc(Cl)c2cccnc12 | nt | 62.9* | 49.4* | 10.9 | nt | -0.9
SMILES | APJ antag | CCR6 antagonist | CXCR6 block | EBI2 block | APJ agonist | FXN GAA850 act
CCCCC1(CO)C(=O)N(c2ccccc2)N(c2ccccc2)C1=O | -4.9 | 6.8 | 7.0 | -2.0 | -4.9 | 1.2
Cc1c2cnn(CC(=O)NCCCN3CC(C)CC(C)C3)c(=O)c2c(C)n1Cc1ccccc1Cl (centres undefined) | -0.4 | 12.1 | 11.8 | -8.2 | -5.5 | -2.6
COc1cc(CNc2ncnc3c2ncn3[C@H]2CN(Cc3cccc4ccccc34)C[C@@H](CO)O2)cc(OC)c1OC | nt | nt | 1.1 | 10.5 | nt | -1.5
CC(C)(C)NC(=O)C(c1cccc2ccccc12)n1c(=O)c(-c2cc3ccccc3[nH]2)nc2ccccc21 (centres undefined) | nt | nt | nt | 20.5 | nt | nt
CC(C)N1C(=O)C(Cc2nc3ccccc3c(=O)n2-c2ccccc2)c2ccccc21 (centres undefined) | 19.0 | 21.0 | 3.8 | 11.8 | -3.1 | 3.2
O=C(N=C1SC2CS(=O)(=O)CC2N1Cc1ccccc1)C1CC1 (centres undefined) | nt | nt | 3.1 | -7.6 | nt | 1.3

High-throughput results: PubChem BioAssay, several laboratories
